Laboratory results published in ChEMBL document CHEMBL4706541, “Design and synthesis of 1H-indazole-3-carboxamide derivatives as potent and selective PAK1 inhibitors with anti-tumour migration and invasion activities” (Eur J Med Chem, 2020).
Activity calls are given as the source filed them. The rule behind the calls is not given here.

Assays:
[1] = molecular target: CDK6/cyclin D1 (Homo sapiens) (UniProt P24385+Q00534); experiment: Inhibition of CDK6/cyclin Dl (unknown origin) assessed as residual activity at 0.1 uM preincubated for 20 min followed by [gamma33P]ATP addition and measured after 120 mins by Hotspot assay relative to control; format: protein-complex assay; settings: time 140.0 min
Outline: (§1)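 Radiometric HotSpot kinase assay. Kinase and substrate are combined in 20 mM Hepes pH 7.5, 10 mM MgCl2, 1 mM EGTA, 0.02% Brij35, 0.02 mg/mL BSA, 0.1 mM Na3VO4, 2 mM DTT and 1% DMSO. Compound is added and preincubated 20 min at room temperature. The reaction starts with ATP plus 33P-ATP at 10 µM final and runs 120 min at 25 °C. Filter-binding read-out, given as % activity remaining versus DMSO.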

[2] = molecular target: Voltage-gated inwardly rectifying potassium channel KCNH2 (Homo sapiens, UniProt Q12809); experiment: Inhibition of human ERG
[3] = molecular target: Serine/threonine-protein kinase B-raf (Homo sapiens) (UniProt P15056); experiment: Inhibition of BRAF (unknown origin) assessed as residual activity at 0.1 uM preincubated for 20 min followed by [gamma33P]ATP addition and measured after 120 mins by Hotspot assay relative to control; settings: time 140.0 min; outline: as §1
[4] = molecular target: Ephrin type-A receptor 1 (Homo sapiens) (UniProt P21709); experiment: Inhibition of EPHA1 (unknown origin) assessed as residual activity at 0.1 uM preincubated for 20 min followed by [gamma33P]ATP addition and measured after 120 mins by Hotspot assay relative to control; settings: time 140.0 min; outline: as §1
[5] = molecular target: Mast/stem cell growth factor receptor Kit (Homo sapiens) (UniProt P10721); experiment: Inhibition of c-Kit (unknown origin) assessed as residual activity at 0.1 uM preincubated for 20 min followed by [gamma33P]ATP addition and measured after 120 mins by Hotspot assay relative to control; settings: time 140.0 min; outline: as §1
[6] = molecular target: Mitogen-activated protein kinase 14 (Homo sapiens) (UniProt Q16539); experiment: Inhibition of P38alpha (unknown origin) assessed as residual activity at 0.1 uM preincubated for 20 min followed by [gamma33P]ATP addition and measured after 120 mins by Hotspot assay relative to control; settings: time 140.0 min; outline: as §1
[7] = molecular target: ALK tyrosine kinase receptor (Homo sapiens) (UniProt Q9UM73); experiment: Inhibition of ALK (unknown origin) assessed as residual activity at 0.1 uM preincubated for 20 min followed by [gamma33P]ATP addition and measured after 120 mins by Hotspot assay relative to control; settings: time 140.0 min; outline: as §1
[8] = molecular target: Tyrosine-protein kinase ABL1 (Homo sapiens) (UniProt P00519); experiment: Inhibition of ABL1 (unknown origin) assessed as residual activity at 0.1 uM preincubated for 20 min followed by [gamma33P]ATP addition and measured after 120 mins by Hotspot assay relative to control; settings: time 140.0 min; outline: as §1
[9] = molecular target: T1, Serine/threonine-protein kinase PAK 1 (Homo sapiens, UniProt Q13153); experiment: Inhibition of full length recombinant human N-terminal GST/His6-tagged PAK1 expressed in sf9 insect cells assessed as residual activity at 0.1 uM using tetra LRRWSLG as substrate preincubated for 20 min followed by [gamma33P]ATP addition and measured after 120 mins by Hotspot assay relative to control; settings: time 140.0 min; outline: as §1
HCT-116 = experiment: Antiproliferative activity against human HCT-116 cells assessed as growth inhibition at 1 uM after 72 hrs by Cell Titer-Glo assay relative to control; format: functional; settings: read-out: GI
Outline: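 Cells kept at 37 °C in 5% CO2 and plated at 4000 per well. Treated with compound for 72 h. Viability read by CellTiter-Glo luminescence. Each compound run in duplicate, data as means ± SD.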

[10] = molecular target: Serine/threonine-protein kinase PAK 4 (Homo sapiens, UniProt O96013); experiment: Inhibtion of full length recombinant human N-terminal GST/His6-tagged PAK4 expressed in baculovirus infected sf9 insect cells assessed as residual activity at 0.1 uM using tetra LRRWSLG as substrate preincubated for 20 min followed by [gamma33P]ATP addition and measured after 120 mins by Hotspot assay relative to control; settings: time 140.0 min; outline: as §1
MDA-MB-231 = experiment: Antimigratory activity against human MDA-MB-231 cells after 24 hrs by inverted microscopic based Wound healing assay; format: functional, cell-based; settings: dose 0.25-1 µM
Outline: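 Cells grown to confluence and scratched with a sterile pipette tip, or placed at 1×10^5 cells in serum-free DMEM with 0.1% […] in the upper part of Matrigel-coated Boyden chambers over DMEM with 10% FBS. Compound treatment for 24 h at 37 °C. Read-out is wound distance from images or the count of invaded cells on the lower filter face after fixing and staining. Data given as means ± SD.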

[11] = molecular target: Tyrosine-protein kinase receptor UFO (Homo sapiens) (UniProt P30530); experiment: Inhibition of AXL (unknown origin) assessed as residual activity at 0.1 uM preincubated for 20 min followed by [gamma33P]ATP addition and measured after 120 mins by Hotspot assay relative to control; settings: time 140.0 min; outline: as §1
[12] = molecular target: Mitogen-activated protein kinase 3 (Homo sapiens) (UniProt P27361); experiment: Inhibition of ERK1 (unknown origin) assessed as residual activity at 0.1 uM preincubated for 20 min followed by [gamma33P]ATP addition and measured after 120 mins by Hotspot assay relative to control; settings: time 140.0 min; outline: as §1
[13] = molecular target: Tyrosine-protein kinase BTK (Homo sapiens) (UniProt Q06187); experiment: Inhibition of BTK (unknown origin) assessed as residual activity at 0.1 uM preincubated for 20 min followed by [gamma33P]ATP addition and measured after 120 mins by Hotspot assay relative to control; settings: time 140.0 min; outline: as §1
[14] = molecular target: T1, Serine/threonine-protein kinase PAK 1; experiment: Inhibition of PAK1 in human MDA-MB-231 cells assessed as reduction in snail protein expression at 2.5 to 20 uM after 1 to 24 hrs by Western blot analysis; format: cell-based; settings: dose 2.5-20 µM, time 1-24 hrs
Outline: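 Whole-cell extracts made from 1×10^6 treated cells in RIPA buffer (50 mM Tris/HCl pH 7.4, 150 mM NaCl, 1% NP-40, 0.25% deoxycholate, 1 mM EDTA, protease inhibitors). Proteins separated by SDS-PAGE, blotted to PVDF and blocked in 5% milk in TBS-T. Membranes probed for PAK1, phospho-PAK1 Ser144, Snail and actin, with β-actin as loading control. ECL detection.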

[15] = molecular target: Epidermal growth factor receptor (Homo sapiens) (UniProt P00533); experiment: Inhibition of EGFR (unknown origin) assessed as residual activity at 0.1 uM preincubated for 20 min followed by [gamma33P]ATP addition and measured after 120 mins by Hotspot assay relative to control; settings: time 140.0 min; outline: as §1
[16] = molecular target: LIM domain kinase 1 (Homo sapiens) (UniProt P53667); experiment: Inhibition of LIMK1 (unknown origin) assessed as residual activity at 0.1 uM preincubated for 20 min followed by [gamma33P]ATP addition and measured after 120 mins by Hotspot assay relative to control; settings: time 140.0 min; outline: as §1
LIM domain kinase 1 (Homo sapiens), sequence (P53667 whole entry, looked up, the tested form may be a part): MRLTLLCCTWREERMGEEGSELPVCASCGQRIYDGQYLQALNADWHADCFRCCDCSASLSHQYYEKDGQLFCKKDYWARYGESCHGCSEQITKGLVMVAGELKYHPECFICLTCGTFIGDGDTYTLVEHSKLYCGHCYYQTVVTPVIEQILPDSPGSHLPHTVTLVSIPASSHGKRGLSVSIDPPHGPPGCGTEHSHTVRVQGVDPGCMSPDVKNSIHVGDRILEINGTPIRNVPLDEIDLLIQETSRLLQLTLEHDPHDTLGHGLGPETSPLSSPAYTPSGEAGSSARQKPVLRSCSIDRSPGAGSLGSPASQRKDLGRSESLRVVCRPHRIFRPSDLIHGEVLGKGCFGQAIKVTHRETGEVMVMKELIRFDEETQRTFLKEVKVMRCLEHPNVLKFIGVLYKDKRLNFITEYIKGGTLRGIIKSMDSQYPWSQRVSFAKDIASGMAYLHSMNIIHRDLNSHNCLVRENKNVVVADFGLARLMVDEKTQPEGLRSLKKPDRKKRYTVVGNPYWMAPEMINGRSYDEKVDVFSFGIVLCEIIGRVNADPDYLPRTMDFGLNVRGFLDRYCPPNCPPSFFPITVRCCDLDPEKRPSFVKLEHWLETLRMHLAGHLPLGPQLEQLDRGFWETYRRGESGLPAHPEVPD

T1 sequence (Q13153 whole entry): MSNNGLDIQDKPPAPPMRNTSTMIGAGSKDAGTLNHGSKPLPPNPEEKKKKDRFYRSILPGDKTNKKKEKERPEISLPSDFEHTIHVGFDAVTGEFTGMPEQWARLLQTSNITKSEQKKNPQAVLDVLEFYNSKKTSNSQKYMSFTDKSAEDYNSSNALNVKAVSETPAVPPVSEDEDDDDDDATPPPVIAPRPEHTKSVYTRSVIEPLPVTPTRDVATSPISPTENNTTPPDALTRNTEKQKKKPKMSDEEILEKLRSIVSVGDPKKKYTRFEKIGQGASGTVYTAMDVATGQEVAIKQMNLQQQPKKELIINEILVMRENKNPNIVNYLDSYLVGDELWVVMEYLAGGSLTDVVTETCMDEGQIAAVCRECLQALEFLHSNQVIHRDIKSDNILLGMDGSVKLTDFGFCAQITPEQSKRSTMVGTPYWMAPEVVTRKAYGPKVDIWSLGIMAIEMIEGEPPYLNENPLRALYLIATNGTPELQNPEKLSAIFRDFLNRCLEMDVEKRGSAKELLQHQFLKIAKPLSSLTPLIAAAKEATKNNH
Voltage-gated inwardly rectifying potassium channel KCNH2, sequence (Q12809 whole entry): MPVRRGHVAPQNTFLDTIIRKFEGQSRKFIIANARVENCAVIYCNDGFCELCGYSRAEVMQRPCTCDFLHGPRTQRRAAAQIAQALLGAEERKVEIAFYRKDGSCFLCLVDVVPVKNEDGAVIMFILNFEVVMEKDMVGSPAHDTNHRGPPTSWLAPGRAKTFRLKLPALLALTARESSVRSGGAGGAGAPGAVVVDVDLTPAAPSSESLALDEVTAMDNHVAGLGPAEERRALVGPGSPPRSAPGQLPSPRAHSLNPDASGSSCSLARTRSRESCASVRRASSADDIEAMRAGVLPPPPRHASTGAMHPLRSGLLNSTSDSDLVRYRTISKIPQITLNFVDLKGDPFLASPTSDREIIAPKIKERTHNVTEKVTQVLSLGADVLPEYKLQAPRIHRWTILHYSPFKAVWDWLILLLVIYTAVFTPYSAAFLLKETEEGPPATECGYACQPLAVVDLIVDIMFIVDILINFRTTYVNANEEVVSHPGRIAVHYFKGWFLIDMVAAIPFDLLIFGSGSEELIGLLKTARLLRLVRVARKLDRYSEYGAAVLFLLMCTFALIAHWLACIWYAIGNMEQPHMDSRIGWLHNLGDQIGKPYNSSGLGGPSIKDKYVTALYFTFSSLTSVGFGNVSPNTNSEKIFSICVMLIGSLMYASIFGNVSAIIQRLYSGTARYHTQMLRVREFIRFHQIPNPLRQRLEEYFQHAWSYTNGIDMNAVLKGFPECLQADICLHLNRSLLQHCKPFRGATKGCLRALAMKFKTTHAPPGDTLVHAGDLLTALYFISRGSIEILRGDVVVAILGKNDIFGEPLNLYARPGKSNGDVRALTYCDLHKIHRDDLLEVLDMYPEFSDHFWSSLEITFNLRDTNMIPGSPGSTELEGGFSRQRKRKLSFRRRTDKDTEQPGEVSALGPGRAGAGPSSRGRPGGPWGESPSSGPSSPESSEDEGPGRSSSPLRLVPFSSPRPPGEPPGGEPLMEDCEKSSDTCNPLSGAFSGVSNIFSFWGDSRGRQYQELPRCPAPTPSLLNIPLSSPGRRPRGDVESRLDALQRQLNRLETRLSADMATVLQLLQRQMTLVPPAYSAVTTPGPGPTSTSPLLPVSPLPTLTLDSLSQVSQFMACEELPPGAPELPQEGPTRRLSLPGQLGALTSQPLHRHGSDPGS
Tyrosine-protein kinase receptor UFO (Homo sapiens), sequence (P30530 whole entry): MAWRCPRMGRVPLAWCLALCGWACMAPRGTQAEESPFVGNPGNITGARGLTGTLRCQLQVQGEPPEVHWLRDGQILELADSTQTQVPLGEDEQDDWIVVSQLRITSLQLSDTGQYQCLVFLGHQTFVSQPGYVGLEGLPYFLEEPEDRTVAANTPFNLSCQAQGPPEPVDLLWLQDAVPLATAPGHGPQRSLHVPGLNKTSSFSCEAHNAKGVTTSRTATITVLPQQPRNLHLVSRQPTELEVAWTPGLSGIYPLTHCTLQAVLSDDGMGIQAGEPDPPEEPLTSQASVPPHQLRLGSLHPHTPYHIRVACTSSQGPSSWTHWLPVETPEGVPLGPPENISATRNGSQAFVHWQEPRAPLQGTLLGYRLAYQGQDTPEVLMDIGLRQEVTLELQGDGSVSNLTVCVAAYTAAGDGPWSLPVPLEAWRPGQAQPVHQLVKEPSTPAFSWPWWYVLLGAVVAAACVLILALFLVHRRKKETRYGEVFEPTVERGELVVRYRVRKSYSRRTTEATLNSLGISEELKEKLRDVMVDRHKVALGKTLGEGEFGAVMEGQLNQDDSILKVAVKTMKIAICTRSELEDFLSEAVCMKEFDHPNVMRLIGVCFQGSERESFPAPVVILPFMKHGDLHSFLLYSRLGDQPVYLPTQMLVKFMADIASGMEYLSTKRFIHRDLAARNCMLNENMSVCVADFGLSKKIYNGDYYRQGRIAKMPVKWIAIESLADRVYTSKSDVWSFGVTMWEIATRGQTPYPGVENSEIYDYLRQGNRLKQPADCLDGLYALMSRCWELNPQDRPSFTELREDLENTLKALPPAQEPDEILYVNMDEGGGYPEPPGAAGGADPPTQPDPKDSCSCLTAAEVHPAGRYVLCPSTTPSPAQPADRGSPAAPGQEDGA
Mitogen-activated protein kinase 14 (Homo sapiens), sequence (Q16539 whole entry): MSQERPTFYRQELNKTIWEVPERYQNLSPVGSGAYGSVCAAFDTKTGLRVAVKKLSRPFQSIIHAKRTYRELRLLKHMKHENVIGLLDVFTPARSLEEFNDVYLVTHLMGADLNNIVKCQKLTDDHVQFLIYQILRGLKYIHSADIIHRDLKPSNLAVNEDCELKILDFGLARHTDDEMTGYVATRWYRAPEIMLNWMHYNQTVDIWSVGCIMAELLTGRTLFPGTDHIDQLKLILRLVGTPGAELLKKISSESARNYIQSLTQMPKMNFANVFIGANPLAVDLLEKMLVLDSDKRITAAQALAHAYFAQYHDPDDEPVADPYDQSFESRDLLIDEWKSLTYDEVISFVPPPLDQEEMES
Tyrosine-protein kinase BTK (Homo sapiens), sequence (Q06187 whole entry): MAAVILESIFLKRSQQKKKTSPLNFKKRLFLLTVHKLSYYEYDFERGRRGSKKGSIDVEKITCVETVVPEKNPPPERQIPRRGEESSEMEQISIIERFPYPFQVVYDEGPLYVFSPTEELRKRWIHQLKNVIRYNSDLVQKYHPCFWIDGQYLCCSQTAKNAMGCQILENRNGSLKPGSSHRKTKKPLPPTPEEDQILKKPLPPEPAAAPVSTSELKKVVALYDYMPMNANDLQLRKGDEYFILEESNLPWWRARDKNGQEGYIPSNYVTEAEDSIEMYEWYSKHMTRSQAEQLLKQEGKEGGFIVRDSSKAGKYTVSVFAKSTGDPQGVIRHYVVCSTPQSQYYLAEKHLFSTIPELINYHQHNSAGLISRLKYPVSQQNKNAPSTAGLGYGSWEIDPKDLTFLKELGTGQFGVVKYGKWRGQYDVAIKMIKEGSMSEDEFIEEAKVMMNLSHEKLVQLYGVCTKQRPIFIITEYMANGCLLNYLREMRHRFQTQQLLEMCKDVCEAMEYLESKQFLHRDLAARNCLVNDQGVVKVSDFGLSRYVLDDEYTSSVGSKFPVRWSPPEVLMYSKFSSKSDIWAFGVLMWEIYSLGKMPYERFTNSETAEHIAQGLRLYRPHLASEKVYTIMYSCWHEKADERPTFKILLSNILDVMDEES
Serine/threonine-protein kinase B-raf (Homo sapiens), sequence (P15056 whole entry): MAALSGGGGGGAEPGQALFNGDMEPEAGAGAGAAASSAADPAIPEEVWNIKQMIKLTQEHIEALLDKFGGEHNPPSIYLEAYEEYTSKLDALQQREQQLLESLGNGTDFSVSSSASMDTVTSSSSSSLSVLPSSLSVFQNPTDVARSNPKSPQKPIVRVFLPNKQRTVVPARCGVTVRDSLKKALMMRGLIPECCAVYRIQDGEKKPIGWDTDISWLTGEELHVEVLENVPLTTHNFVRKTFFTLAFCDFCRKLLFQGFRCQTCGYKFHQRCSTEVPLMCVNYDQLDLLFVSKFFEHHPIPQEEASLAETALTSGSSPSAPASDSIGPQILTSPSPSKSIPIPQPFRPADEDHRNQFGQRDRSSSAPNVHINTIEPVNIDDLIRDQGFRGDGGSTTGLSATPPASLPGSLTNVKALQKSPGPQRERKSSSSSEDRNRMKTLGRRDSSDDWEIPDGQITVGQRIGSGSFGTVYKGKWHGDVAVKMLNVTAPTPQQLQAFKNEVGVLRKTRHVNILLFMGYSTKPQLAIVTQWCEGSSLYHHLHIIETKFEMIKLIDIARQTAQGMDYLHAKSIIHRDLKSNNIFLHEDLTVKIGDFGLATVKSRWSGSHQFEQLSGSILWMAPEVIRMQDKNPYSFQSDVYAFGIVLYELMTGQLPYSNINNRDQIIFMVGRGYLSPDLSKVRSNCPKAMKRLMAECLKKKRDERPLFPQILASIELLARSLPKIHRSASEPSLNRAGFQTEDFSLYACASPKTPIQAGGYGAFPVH

- Activity [1]: 112%
- Activity [3]: 84.4%
- Activity [4]: 91.9%
- Activity [5]: 99.2%
- Activity [6]: 78%
- Activity [7]: 97%
- Activity [8]: 106%
- Activity [9]: 27.6%
- Activity [10]: 104%
- Activity [11]: 88.4%
- Activity [12]: 99%
- Activity [13]: 99.1%
- inhibition [14]: Active
- Activity [15]: 89.3%
- Activity [16]: 115%
Structure (SMILES): Cc1cccn(-c2ccc(-c3ccc4c(C(=O)NCc5ccncc5)n[nH]c4c3)c(Cl)c2)c1=O
- IC50 [2]: 16 µM
- inhibition of growth at 1 µM (HCT-116): 8.73%
- Activity (MDA-MB-231): Dose-dependent effect
